Consider two compounds from ChEMBL document CHEMBL4725346, “Syntheses and Evaluation of New Bisacridine Derivatives for Dual Binding of G-Quadruplex and i-Motif in Regulating Oncogene c-myc Expression” (J Med Chem, 2020).

Each structure is given as a SMILES string. Calls of active or inactive are those of the source. No cut-off for these calls is given here.

Data set [1] in a line: Stabilization of 5'-FAM/3'-TAMRA labeled c-myc promoter i-motif DNA FPy33T (unknown origin) assessed as change in melting temperature at 1 uM by FRET assay (reference value: 53.2 degreeC). An outline of the steps:
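FRET melting of dual FAM/TAMRA-labelled FPy33T annealed in 1× BPES (30 mM potassium phosphate, 1 mM EDTA, 100 mM KCl), pH 5.5. Final 0.2 µM DNA with or without ligand. Excitation 470 nm, emission 530 nm, read every 1 °C over 37–99 °C. ΔTm taken against DNA alone.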

Data set [2] concerns Quadruplex DNA. Nature of the data set: Stabilization of 5'-FAM/3'-TAMRA labeled c-myc promoter G-quadruplex DNA FPu22T (unknown origin) assessed as change in melting temperature at 1 uM by FRET assay (reference value: 66.5 degreeC). The format is nucleic-acid assay. The procedure, abridged: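 FRET melting of dual FAM/TAMRA-labelled FPu22T annealed in 10 mM Tris-HCl pH 7.4 with KCl. Final 0.2 µM DNA with or without ligand. Excitation 470 nm, emission 530 nm, read every 1 °C over 37–99 °C on a real-time PCR cycler. ΔTm = Tm(DNA+ligand) − Tm(DNA).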

A short description of data set [3]: Stabilization of 5'-FAM/3'-TAMRA labeled hairpin DNA F10T (unknown origin) assessed as change in melting temperature at 1 uM by FRET assay (reference value: 59.1 degreeC).
Data set [4] can be described thus: Binding affinity to 5'-biotin labeled c-myc promoter i-motif DNA Py33 (unknown origin) by surface plasmon resonance method. The procedure, abridged: (§1)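 SPR: 5'-biotin DNA diluted to 1 μM and captured (1000 RU) on a sensor chip, with a blank cell as reference. Running buffers: Py33 in 20 mM MES pH 5.8, 100 mM KCl, 0.05% Tween-20; Pu27 and duplex in 50 mM Tris-HCl pH 7.4, 100 mM KCl. Six ligand concentrations serially diluted from DMSO stock. Association 260 s, dissociation 300 s at 25 °C; NaOH regeneration; blank sensorgrams subtracted.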
On the technique in general: Surface plasmon resonance follows binding to a sensor surface in real time, without labels.

For data set [5], the target named is Quadruplex DNA. Nature of the data set: Binding affinity to 5'-biotin labeled c-myc promoter G-quadruplex DNA Pu27 (unknown origin) by surface plasmon resonance method. The format is nucleic-acid assay. An outline of the steps:
as §1

A further data set deals with dsDNA. Nature of the data set: Binding affinity to 5'-biotin labeled duplex DNA (unknown origin) by surface plasmon resonance method. The format is nucleic-acid assay. The procedure, abridged:
as §1

Data set [6] has as its system Quadruplex DNA. The data set can be described thus: Stabilization of c-myc promoter G-quadruplex DNA Pu27 (unknown origin) in pH 7.4 Tris-HCl buffer by CD spectroscopy. The format is nucleic-acid assay. An outline of the steps:
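Pu27 at 1 µM in 10 mM Tris-HCl pH 7.4, with or without ligand. Annealed at 95 °C for 5 min, cooled to room temperature, stored at 4 °C overnight. CD spectra taken in a 4 mm cuvette over 230–350 nm, three scans averaged, smoothed and buffer-baseline corrected.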

Data set [7] has as its system Quadruplex DNA. The data set can be described thus: Stabilization of c-myc promoter G-quadruplex DNA Pu27 (unknown origin) assessed as effect on melting temperature at 5 uM by CD spectroscopy. The format is nucleic-acid assay. An outline of the steps: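 CD melting: Pu27 diluted to 1 µM in 10 mM Tris-HCl, 5 mM KCl, pH 7.4, with or without ligand. Annealed at 95 °C for 5 min, slowly cooled, then heated at 1 °C/min while monitoring 260 nm. Tm obtained by curve fitting.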

Data set [8] in a line: Stabilization of c-myc promoter i-motif DNA Py33 (unknown origin) assessed as effect on melting temperature at 5 uM by CD spectroscopy. An outline of the steps: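 CD melting: Py33 at 1 µM in 1× BPES pH 6.4, with or without ligand. Annealed at 95 °C for 5 min, slowly cooled, then heated at 1 °C/min while monitoring 260 nm. Tm obtained by curve fitting.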
Another data set has as its system A-375. The data set can be described thus: Antiproliferative activity against human A-375 cells after 48 hrs by MTT assay. Format: functional, cell-based. The settings on record: A-375, 48 h. An outline of the steps:
(§2)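 Cells seeded at 5.0×10^3 per well, pre-incubated 12 h at 37 °C, 5% CO2, then exposed to compounds for 48 h; DMSO-only control. MTT (2.5 mg/mL) added for 4 h, formazan dissolved in DMSO, absorbance at 570 nm. Each dose tested in triplicate; IC50 from percentage survival relative to negative control.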
On the technique in general: Tetrazolium dyes change colour on reduction, which living cells bring about.

Another data set relates to HeLa. The data set can be described thus: Antiproliferative activity against human Hela cells after 48 hrs by MTT assay. The format is functional, cell-based. The procedure, abridged:
as §2

The next data set deals with A549. The data set can be described thus: Antiproliferative activity against human A549 cells after 48 hrs by MTT assay. Format: functional, cell-based. The settings on record: A549, 48 h. An outline of the steps: as §2
In the next data set the test system is U2OS. The data set can be described thus: Antiproliferative activity against human U2OS cells after 48 hrs by MTT assay. The format is functional, cell-based. The procedure, abridged: as §2
The next data set relates to HCT-116. The data set can be described thus: Antiproliferative activity against human HCT-116 cells after 48 hrs by MTT assay. Format: functional, cell-based. The following applies: HCT-116, 48 h. An outline of the steps:
as §2

The next data set relates to SiHa. The data set can be described thus: Antiproliferative activity against human SiHa cells after 48 hrs by MTT assay. The format is functional, cell-based. An outline of the steps: as §2
In another data set the test system is Huh-7. The data set can be described thus: Antiproliferative activity against human Huh-7 cells after 48 hrs by MTT assay. The settings on record: Huh-7, 48 h. The format is functional, cell-based. An outline of the steps:
as §2

A short description of data set [9]: Drug uptake in human SiHa cells. Format: ADME, cell-based.
Data set [10] concerns Quadruplex DNA. The data set can be described thus: Binding affinity to c-myc wild-type promoter G-quadruplex/i-motif (unknown origin) expressed in human SiHa cells assessed as reduction in c-myc transcription by measuring decrease in ratio of renilla/firefly luciferase activity at 1/3 IC50 after 48 hrs by dual-luciferase reporter assay. Format: cell-based. An outline of the steps:
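SiHa cells transfected with 200 ng psiCHECK2 plasmid carrying wild-type, mutant or deleted c-myc promoter. Compounds added 8 h after transfection, then incubated 48 h at 37 °C. Cells washed with ice-cold PBS; Renilla/firefly activity ratio read by dual-luciferase assay.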
In general terms: In a reporter assay the amount or activity of a reporter protein is the signal.

Data set [11] concerns Quadruplex DNA. Nature of the data set: Binding affinity to c-myc promoter G-quadruplex/i-motif in human SiHa cells assessed as reduction in c-myc mRNA level incubated for 24 hrs by qRT-PCR analysis. Format: cell-based. The settings on record: dose microM 0.625-2.5, time 24.0 hrs. The procedure, abridged:
(§3)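 SiHa cells at 0, 0.625, 1.25 and 2.5 μM for 24 h; DMSO control. Total RNA extracted with TRIzol. 1.5 μg RNA reverse-transcribed with oligo dT18 and M-MLV (42 °C 60 min). PCR of 30 cycles (95/58/72 °C), products run on 1.2% agarose. β-actin as internal control; three repeats.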

For data set [12], the system named is Quadruplex DNA. Nature of the data set: Binding affinity to c-myc promoter G-quadruplex/i-motif in human SiHa cells assessed as reduction in c-myc mRNA level at 1.25 uM incubated for 24 hrs by qRT-PCR analysis. Also on record: scale not given: the % may be the effect or the level left. Format: cell-based. An outline of the steps: as §3
The test system of data set [13] is Quadruplex DNA. The data set can be described thus: Binding affinity to c-myc promoter G-quadruplex/i-motif in human SiHa cells assessed as reduction in c-myc mRNA level at 2.5 uM incubated for 24 hrs by qRT-PCR analysis. Also on record: scale not given: the % may be the effect or the level left. Format: cell-based. The procedure, abridged:
as §3

Data set [14] concerns Quadruplex DNA. The data set can be described thus: Binding affinity to c-myc promoter G-quadruplex/i-motif in human SiHa cells assessed as reduction in c-myc mRNA level at 5 uM incubated for 24 hrs by qRT-PCR analysis. Also on record: scale not given: the % may be the effect or the level left. Format: cell-based.
The test system of data set [15] is Quadruplex DNA. The data set can be described thus: Binding affinity to c-myc promoter G-quadruplex/i-motif in human SiHa cells assessed as reduction in c-myc expression incubated for 24 hrs by Western blot analysis. The format is cell-based. An outline of the steps:
(§4)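 SiHa cells treated 24 h at 0, 0.625, 1.25 and 2.5 μM, then lysed in buffer with 1 mM PMSF. Protein measured by BCA, equal loads run on 8% gel and blotted to PVDF. Probed with anti-c-MYC and anti-β-actin (loading control), HRP anti-rabbit secondary, chemiluminescence read-out.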

Data set [16] has as its system Quadruplex DNA. The data set can be described thus: Binding affinity to c-myc promoter G-quadruplex/i-motif in human SiHa cells assessed as reduction in c-myc expression at 1.25 uM incubated for 24 hrs by Western blot analysis. The format is cell-based. Also on record: scale not given: the % may be the effect or the level left. An outline of the steps:
as §4

The test system of data set [17] is Quadruplex DNA. The data set can be described thus: Binding affinity to c-myc promoter G-quadruplex/i-motif in human SiHa cells assessed as reduction in c-myc expression at 2.5 uM incubated for 24 hrs by Western blot analysis. Format: cell-based. Also on record: scale not given: the % may be the effect or the level left. The procedure, abridged: as §4
The subject of data set [18] is Quadruplex DNA. Nature of the data set: Binding affinity to c-myc promoter G-quadruplex/i-motif in human SiHa cells assessed as reduction in c-myc expression at 5 uM incubated for 24 hrs by Western blot analysis. Further details: scale not given: the % may be the effect or the level left. Format: cell-based.
The subject of the next data set is ssDNA. The data set can be described thus: Binding affinity to 5'-biotin labeled single-stranded DNA Py33 (unknown origin) at <=50 uM by surface plasmon resonance method. The format is nucleic-acid assay.

As to `Cc1ccc2nc3ccc(C)cc3c(NCCOCCOCCNc3c4cc(C)ccc4nc4ccc(C)cc34)c2c1`, the values for the ΔTm (in data set [1]; in the data set with Quadruplex DNA [2]; in data set [3]) were 1 °C, 13.5 °C and 2.3 °C, respectively. The results for the Kd (in data set [4]; on Quadruplex DNA [5]; on dsDNA) were 26.2 µM, 3.6 µM and 22.1 µM, respectively. Moreover, the outcome in the data set with Quadruplex DNA [6], with Quadruplex DNA [7] and in the data set with Quadruplex DNA [10] was Active. In addition, the outcome in [8] was inactive. In addition, the IC50 (commonly the concentration needed to halve the response being measured) in the data set on A-375 worked out at 1.75 µM; with HeLa it was 1.36 µM; in the data set on A549 it was 2.26 µM; with U2OS, 1.23 µM; in the data set with HCT-116 it was 2.12 µM; in the data set with SiHa, 0.56 µM. This compound gave an IC50 with Huh-7 of 1.95 µM. Further, the Drug uptake entry in data set [9] was “Active”. Also, the Activity result in the data set on Quadruplex DNA [11] was “Dose-dependent effect”; in the data set on Quadruplex DNA [12], 32.6%; with Quadruplex DNA [13] it was 55.8%; in the data set with Quadruplex DNA [14] it was 79.8%; in the data set on Quadruplex DNA [15] it was “Dose-dependent effect”; in the data set on Quadruplex DNA [16], 25.3%. Also, the figures for the Activity in the data set with Quadruplex DNA [17] and in the data set on Quadruplex DNA [18] were 42.2% and 62.3%, respectively.

`c1ccc2c(NCCNCCNc3c4ccccc4nc4ccccc34)c3ccccc3nc2c1`: the ΔTm (commonly the change in melting temperature against a reference sample) in data set [1] was 0.7 °C; with Quadruplex DNA [2], 15.2 °C; in data set [3], 2.5 °C. Further, the Kd (as a rule, the concentration at which binding is half-saturated) was determined as 12.3 µM in data set [4], 4.7 µM at Quadruplex DNA [5] and 6.5 µM on dsDNA. In addition, the IC50 in the data set with A-375 was 6.85 µM; in the data set with HeLa it was 13.8 µM; with A549, 9.79 µM; in the data set on U2OS it was 5.48 µM; in the data set on HCT-116 it was 11.1 µM; in the data set with SiHa, 12 µM. This compound showed an IC50 in the data set on Huh-7 of 20 µM. In addition, in the data set with ssDNA, the outcome was inactive.
